ChEMBL document CHEMBL5033990, “Novel Aryl-Substituted Pyrimidones as Inhibitors of 3-Mercaptopyruvate Sulfurtransferase with Antiproliferative Efficacy in Colon Cancer” (J Med Chem, 2021)
Activity calls are given as the source filed them. No cut-off for these calls is given here.

Key:
[1] = Inhibition of recombinant human 3-MST expressed in Escherichia coli assessed as inhibition of H2S generation using 3-MP as substrate preincubated with enzyme for 1 hr followed by incubation with substrate for 1 hr by AzMC probe based fluorescence analysis
Method in brief: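 Same 3-MST/3-MP/AzMC assay, 1 h preincubation then 1 h kinetic read, at 3, 10, 30, 100 and 300 μM (final DMSO 0.3%). Run for compounds inhibiting at least 60% at 100 μM. Three experiments in triplicate. IC50 from nonlinear fit of data taken between min 20 and 40 of the 60 min read.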

[2] = Inhibition of GYY4137-induced H2S release assessed as H2S-induced fluorescence signal at 300 uM measured after 2 hrs by AzMC probe based fluorescence analysis; assay type: functional; parameters: scale not given: the % may be the effect or the level left
Method in brief: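 H2S scavenging/interference check in 50 mM Tris-HCl pH 8: compound at 300 μM with 100 μM AzMC and 5 mM GYY4137 as nonenzymatic H2S donor. Fluorescence read kinetically for 2 h at 37 °C (ex 365/em 450 nm). Signal loss above 20% flagged as potential scavenger/interferer.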

[3] = molecular target: Cystathionine gamma-lyase (Homo sapiens) (UniProt P32929); experiment: Inhibition of human full length CSE using L-cysteine as substrate at 30 to 300 uM preincubated with enzyme for 1 hr followed by substrate and PLP addition for 2 hrs by AzMC probe based fluorescence analysis; details: dose 30-300 µM, time 3.0 hrs
Sequence of Cystathionine gamma-lyase (Homo sapiens) (P32929 whole entry): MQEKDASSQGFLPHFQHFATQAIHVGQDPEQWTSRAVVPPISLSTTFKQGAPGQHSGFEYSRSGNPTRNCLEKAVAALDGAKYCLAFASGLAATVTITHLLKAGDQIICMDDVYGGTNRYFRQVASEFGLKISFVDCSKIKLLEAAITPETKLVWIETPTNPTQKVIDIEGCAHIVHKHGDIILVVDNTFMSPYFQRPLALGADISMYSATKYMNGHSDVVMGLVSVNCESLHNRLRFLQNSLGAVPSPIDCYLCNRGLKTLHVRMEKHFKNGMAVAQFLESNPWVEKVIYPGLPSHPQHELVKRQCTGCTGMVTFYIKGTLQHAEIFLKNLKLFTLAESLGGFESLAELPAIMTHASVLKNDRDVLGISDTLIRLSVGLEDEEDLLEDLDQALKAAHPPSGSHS
Method in brief: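 Human full-length CSE, 2 μg/well, preincubated 1 h with compound at 30 or 300 μM. Then added 5 μM PLP and 2 mM L-cysteine. AzMC fluorescence read kinetically for 2 h at 37 °C. Substrate background subtracted; percent of control, at least three replicates.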

CT26 [4] = experiment: Antiproliferative activity against mouse CT26 cells assessed as inhibition of cell proliferation measured after 48 hrs by IncuCyte live-cell imaging assay; assay type: functional, cell-based; details: CT26, 48 h
MC-38 [5] = experiment: Antiproliferative activity against mouse MC38 cells assessed as inhibition of cell proliferation measured after 48 hrs by IncuCyte live-cell imaging assay; assay type: functional, cell-based; details: MC-38, 48 h
CT26 [6] = experiment: Antiproliferative activity against mouse CT26 cells assessed as inhibition of cell proliferation measured after 24 hrs by MTT assay; assay type: functional, cell-based; details: CT26, 24 h
MC-38 [7] = experiment: Antiproliferative activity against mouse MC38 cells assessed as inhibition of cell proliferation measured after 24 hrs by MTT assay; assay type: functional, cell-based; details: MC-38, 24 h
MC-38 [8] = experiment: Antitumor activity against mouse MC38 cells xenografed in C57BL/6 mouse assessed as reduction in tumor growth at 20 mg/kg, ip administered daily for 2 weeks by caliper analysis; assay type: functional, organism-based
[9] = molecular target: T1, Cystathionine beta-synthase (Homo sapiens) (UniProt P35520); experiment: Inhibition of human full length CBS using L-cysteine and L-homocysteine as substrate at 30 to 300 uM preincubated with enzyme for 1 hr followed by substrate, PLP and SAM addition for 2 hrs by AzMC probe based fluorescence analysis; details: dose 30-300 µM, time 3.0 hrs
T1 sequence (whole entry): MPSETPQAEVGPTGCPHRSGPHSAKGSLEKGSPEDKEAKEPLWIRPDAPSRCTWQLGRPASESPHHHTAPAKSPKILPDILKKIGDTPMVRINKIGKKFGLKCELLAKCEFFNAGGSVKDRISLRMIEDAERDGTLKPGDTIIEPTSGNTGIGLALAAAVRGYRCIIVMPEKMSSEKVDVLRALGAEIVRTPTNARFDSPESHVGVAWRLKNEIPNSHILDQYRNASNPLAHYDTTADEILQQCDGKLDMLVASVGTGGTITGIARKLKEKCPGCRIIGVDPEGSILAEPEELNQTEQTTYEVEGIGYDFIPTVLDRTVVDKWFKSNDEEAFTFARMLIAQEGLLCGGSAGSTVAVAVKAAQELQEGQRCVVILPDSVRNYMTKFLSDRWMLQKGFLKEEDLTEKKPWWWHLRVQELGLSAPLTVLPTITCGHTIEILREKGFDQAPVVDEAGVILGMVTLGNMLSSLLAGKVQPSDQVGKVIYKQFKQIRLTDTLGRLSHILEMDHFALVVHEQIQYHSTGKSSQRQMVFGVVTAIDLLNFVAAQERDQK
Method in brief: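 Human full-length CBS, 0.5 μg/well, preincubated 1 h with compound at 30 or 300 μM. Then added 5 μM PLP, 2 mM L-cysteine, 2 mM L-homocysteine and 500 μM SAM. AzMC fluorescence read kinetically for 2 h at 37 °C. Substrate background subtracted; percent of control, at least three replicates.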

CT26 [10] = experiment: Inhibition of 3-MST in mouse CT26 cells assessed as inhibition of H2S generation at 300 uM incubated for 4 hrs by AzMC probe based fluorescence analysis; assay type: cell-based
Method in brief: (§1)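 Cells seeded at 60,000/well in 8-well chambers and allowed to adhere overnight. Exposed to 300 μM compound for 4 h, then supernatant replaced with 1 mM AzMC in HBSS plus glucose for 1 h. Fluorescence imaged by microscopy; mean pixel intensity expressed as percent of control.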

MC38 = experiment: Inhibition of 3-MST in mouse MC38 cells assessed as inhibition of H2S generation at 300 uM incubated for 4 hrs by AzMC probe based fluorescence analysis; assay type: cell-based; method in brief: as §1
Mus musculus = experiment: Antitumor activity against mouse MC38 cells xenografed in C57BL/6 mouse assessed as euthanasia rate at 20 mg/kg, ip administered daily for 2 weeks and measured on day 32 (reference value: 75%); assay type: functional, MC-38; details: time 32 day
MC-38 [11] = experiment: Antiproliferative activity against mouse MC38 cells assessed as inhibition of cell proliferation upto 300 uM measured after 24 hrs by MTT assay; assay type: functional, cell-based; details: dose microM <=300, time 24.0 hrs
Method in brief: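 CT26 or MC38 cells in high-glucose DMEM with 10% FBS and penicillin/streptomycin, 37 °C, 5% CO2. Seeded at 10,000 cells/well and treated after 1 h adherence at 3, 10, 30, 100 and 300 μM (final DMSO 0.5%). After 24 h, medium replaced by 2 mg/mL MTT in PBS for 3 h. Formazan dissolved in DMSO, absorbance read at 590 nm minus 690 nm. Expressed as percent of control; three experiments in triplicate.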

Homo sapiens = species: Homo sapiens; experiment: Inhibition of recombinant human 3-MST expressed in Escherichia coli assessed as inhibition of H2S generation using 3-MP as substrate at 100 uM preincubated with enzyme for 1 hr followed by incubation with substrate for 1 hr by AzMC probe based fluorescence analysis; details: time 2.0 hrs
Method in brief: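 Human recombinant 3-MST, 3 μg/well, in 50 mM Tris-HCl pH 8 preincubated 1 h at 37 °C with compound at 100 μM (from 100 mM DMSO stock). Then 2 mM 3-MP (no extra sulfur acceptor) and 10 μM AzMC added. Fluorescence read kinetically 1 h at 37 °C, ex 365/em 450 nm. Percent inhibition, mean of three replicates.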

NC(=O)c1cc(C(=O)CSc2nccc(=O)[nH]2)ccc1O
IC50 [1]: 20.2 µM
Activity [2]: < 80%

Cc1cc(=O)[nH]c(SCC(=O)c2ccc(O)c3ccccc23)n1
IC50 [1]: 3.3 µM
Activity [2]: < 80%

O=C(CSc1nccc(=O)[nH]1)c1cc(Cl)c(O)c(Cl)c1
IC50 [1]: 12.1 µM
Activity [2]: < 80%

Cc1cc(=O)[nH]c(SCC(=O)c2ccc(O)c(F)c2)n1
IC50 [1]: 28 µM
Activity [2]: < 80%

Cc1cc(=O)[nH]c(SCC(=O)c2ccc(F)c3ccccc23)n1
IC50 [1]: 35.9 µM

O=C(CSc1nccc(=O)[nH]1)c1ccc(O)cc1
IC50 [1]: 12.9 µM
inhibition [3]: Active

O=C(CSc1nccc(=O)[nH]1)c1cccc2ccccc12
IC50 [1]: 7.3 µM
IC50 (CT26 [4]): 352 µM
IC50 (MC-38 [5]): 191 µM
IC50 (CT26 [6]): 356 µM
IC50 (MC-38 [7]): 366 µM
Activity (MC-38 [8]): Active
inhibition [9]: inactive
inhibition [3]: inactive
inhibition (CT26 [10]): Active
inhibition (MC38): Active
Activity (Mus musculus): 33%

CC(=O)Nc1ccc(C(=O)CSc2nccc(O)n2)cc1
IC50 [1]: 14.4 µM
IC50 (CT26 [4]): > 1000 µM
IC50 (MC-38 [5]): > 1000 µM
IC50 (CT26 [6]): 475 µM
IC50 (MC-38 [7]): > 1000 µM
inhibition [9]: inactive
inhibition [3]: inactive
inhibition (CT26 [10]): Active
inhibition (MC38): Active
Activity (MC-38 [11]): inactive

O=C(CSc1nccc(=O)[nH]1)c1ccc(O)c(O)c1
IC50 [1]: 18.9 µM
Activity [2]: < 80%

Cc1cc(=O)[nH]c(SCC(=O)c2ccc(O)c(C(N)=O)c2)n1
IC50 [1]: 21.3 µM
Activity [2]: < 80%

O=C(CSc1nccc(=O)[nH]1)c1cc(O)cc(O)c1
IC50 [1]: 34.1 µM
Activity [2]: < 80%

Cc1cc(=O)[nH]c(SCC(=O)c2cc(O)cc(O)c2)n1
IC50 [1]: 23.6 µM
IC50 (CT26 [4]): > 1000 µM
IC50 (MC-38 [5]): > 1000 µM
IC50 (CT26 [6]): > 1000 µM
IC50 (MC-38 [7]): > 1000 µM
inhibition [9]: inactive
inhibition [3]: inactive
inhibition (CT26 [10]): Active
inhibition (MC38): Active
Activity (MC-38 [11]): inactive

O=C(CSc1nccc(=O)[nH]1)c1ccc2ccccc2c1
IC50 [1]: 28.2 µM
IC50 (CT26 [4]): 150 µM
IC50 (MC-38 [5]): 152 µM
IC50 (CT26 [6]): 200 µM
IC50 (MC-38 [7]): 340 µM
inhibition [9]: inactive
inhibition [3]: inactive
inhibition (CT26 [10]): Active
inhibition (MC38): Active

CC(=O)Nc1ccc(C(=O)CSc2nc(C)cc(O)n2)cc1
IC50 [1]: 9.9 µM
IC50 (CT26 [4]): > 1000 µM
IC50 (MC-38 [5]): > 1000 µM
IC50 (CT26 [6]): > 1000 µM
IC50 (MC-38 [7]): > 1000 µM
inhibition [9]: inactive
inhibition [3]: inactive
inhibition (CT26 [10]): Active
inhibition (MC38): Active
Activity (MC-38 [11]): inactive

O=C(CSc1nccc(=O)[nH]1)c1ccc2ncccc2c1
IC50 [1]: 15.5 µM
Activity [2]: < 80%

Nc1c(Cl)cc(C(=O)CSc2nccc(=O)[nH]2)cc1Cl
IC50 [1]: 6.6 µM
Activity [2]: < 80%

Cc1cc(=O)[nH]c(SCC(=O)c2ccc3ncccc3c2)n1
IC50 [1]: 16.1 µM
inhibition [3]: Active

Cc1cc(=O)[nH]c(SCC(=O)c2cc(Cl)c(O)c(Cl)c2)n1
IC50 [1]: 13.4 µM
Activity [2]: < 80%

Cc1cc(=O)[nH]c(SCC(=O)c2ccc3ccccc3c2)n1
IC50 [1]: 22.6 µM

Cc1cc(O)nc(SCC(=O)c2ccc(O)c(O)c2)n1
IC50 [1]: 15.6 µM
Activity [2]: < 80%

Cc1cc(O)nc(SCC(=O)c2ccc(O)cc2)n1
IC50 [1]: 10.8 µM
Activity [2]: < 80%

O=C(CSc1nccc(=O)[nH]1)c1ccc(F)c2ccccc12
IC50 [1]: 31.8 µM

O=C(CSc1nccc(=O)[nH]1)c1ccc(O)c(F)c1
IC50 [1]: 21.6 µM
Activity [2]: < 80%

O=C(CSc1nccc(=O)[nH]1)c1ccc(O)c(Cl)c1
IC50 [1]: 18.8 µM
Activity [2]: < 80%

Cc1cc(=O)[nH]c(SCC(=O)c2ccc(O)c(Cl)c2)n1
IC50 [1]: 25.3 µM
Activity [2]: < 80%

O=C(CSc1nccc(=O)[nH]1)c1ccc(O)c(I)c1
IC50 [1]: 14.2 µM
Activity [2]: < 80%

Cc1cc(=O)[nH]c(SCC(=O)c2cccc3ccccc23)n1
IC50 [1]: 15.6 µM
IC50 (CT26 [4]): 207 µM
IC50 (MC-38 [5]): 101 µM
IC50 (CT26 [6]): 243 µM
IC50 (MC-38 [7]): 221 µM
Activity (MC-38 [8]): inactive
inhibition (Homo sapiens): 68%
inhibition (CT26 [10]): Active
inhibition (MC38): Active
Activity (Mus musculus): 67%

Cc1cc(=O)[nH]c(SCC(=O)c2ccc3c(c2)OCO3)n1
IC50 [1]: 19.5 µM
IC50 (CT26 [4]): 520 µM
IC50 (MC-38 [5]): 777 µM
IC50 (CT26 [6]): 502 µM
IC50 (MC-38 [7]): 367 µM
inhibition [9]: inactive
inhibition [3]: inactive
inhibition (CT26 [10]): Active
inhibition (MC38): Active
Activity (MC-38 [11]): inactive

Cc1cc(=O)[nH]c(SCC(=O)c2ccc(O)c(I)c2)n1
IC50 [1]: 16.9 µM
Activity [2]: < 80%
